Data as given in ChEMBL document CHEMBL1153518 (J Med Chem, 2009).

Key:
[1] = test system: Human immunodeficiency virus 2; assay: Antiviral activity against HIV2 ROD infected in human CEM cells assessed as inhibition of virus-induced cytopathicity after 4 days; type: functional, organism-based; conditions: Human immunodeficiency virus 2, ISOLATE ROD, CCRF-CEM, 96 h
Method in brief: (§1)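 Human CEM cells (~3 × 10^5 cells/mL) infected with 100 CCID50 per mL of HIV-1(IIIB) or HIV-2(ROD), then seeded into wells holding compound dilutions. Incubated 4 days at 37°C. Giant cell formation was scored microscopically.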

Human alphaherpesvirus 1 [2] = assay: Antiviral activity against acyclovir […]-resistant thymidine kinase-deficient HSV1 KOS infected in HEL cells assessed as inhibition of virus-induced cytopathicity; type: functional, organism-based; conditions: Human alphaherpesvirus 1, KOS
Method in brief: (§2)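 Confluent human embryonic lung fibroblast monolayers inoculated with 100 CCID50 virus. After 1–2 h adsorption, residual virus was removed and cultures were incubated with varying compound concentrations. Cytopathicity was scored once untreated infected controls reached full cytopathicity.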

Human alphaherpesvirus 2 = assay: Antiviral activity against HSV2 G infected in HEL cells assessed as inhibition of virus-induced cytopathicity; type: functional, organism-based; conditions: Human alphaherpesvirus 2, strain G; method in brief: as §2
[3] = Cytotoxicity against HEL cells assessed as concentration required to cause alteration in cell alteration by microscopically; type: cell-based; conditions: human
Human alphaherpesvirus 1 [4] = assay: Antiviral activity against HSV1 KOS infected in HEL cells assessed as inhibition of virus-induced cytopathicity; type: functional, organism-based; conditions: Human alphaherpesvirus 1, KOS; method in brief: as §2
CCRF-CEM = assay: Cytotoxicity against human CEM cells assessed as decrease in cell viability; type: cell-based
[5] = test system: Human immunodeficiency virus 1; assay: Antiviral activity against HIV1 3B/Lai infected in human CEM cells assessed as inhibition of virus-induced cytopathicity after 4 days; type: functional, organism-based; conditions: Human immunodeficiency virus 1, 3B/Lai, CCRF-CEM, 96 h; method in brief: as §1
HEL = assay: Cytotoxicity against HEL cells assessed as inhibition of cell proliferation; type: cell-based; conditions: Homo sapiens
[6] = test system: Human immunodeficiency virus 1; assay: Antiviral activity against HIV1 3B/Lai infected in human MT4 cells assessed as suppression of p24 production after 3 days; type: functional, organism-based; conditions: Human immunodeficiency virus 1, 3B/Lai, MT4, 72 h
Method in brief: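 MT-4 cells (1 × 10^4 cells/mL) in fresh medium infected with X4LAI.04 stock, 10 μL (0.7 ng p24) per mL of cell suspension. Mixed with medium carrying compound dilutions and kept at 37°C. After 3 days, p24 was measured in culture supernatants.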

MT4 [7] = assay: Cytotoxicity against human MT4 cells assessed as inhibition of cell proliferation; type: cell-based
MT4 [8] = assay: Cytotoxicity against human MT4 cells assessed as decrease in cell viability; type: cell-based
Method in brief: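 MT-4 viability was measured by automated propidium iodide-based cell counting, enumerating total and dead cells in untreated and compound-treated cultures.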

Compound | EC50 [1] [µM] | EC50 (Human alphaherpesvirus 1 [2]) [µM] | EC50 (Human alphaherpesvirus 2) [µM] | MCC [3] [µM] | EC50 (Human alphaherpesvirus 1 [4]) [µM] | IC50 (CCRF-CEM) [µM] | EC50 [5] [µM] | IC50 (HEL) [µM] | EC50 [6] [µM] | CC50 (MT4 [7]) [µM] | IC50 (MT4 [8]) [µM]
COC(=O)[C@H](NP(=O)(OCCOCn1cnc2c(=O)[nH]c(N)nc21)Oc1cccc2ccccc12)C(C)C (stereo partly drawn) | > 100 | > 100 | > 100 | > 100 | > 100 | > 100 | > 100 | – | – | – | –
CCCOC(=O)[C@H](C)NP(=O)(OCCOCn1cnc2c(=O)[nH]c(N)nc21)Oc1cccc2ccccc12 (stereo partly drawn) | 24 | 16 | 1.9 | ≥ 50 | 5.5 | – | 6.6 | 68 | 10 | – | –
Nc1nc2c(ncn2COCCO)c(=O)[nH]1 [ACYCLOVIR] | > 250 | – | – | > 100 | – | > 250 | > 250 | – | – | > 250 | > 250
CC[C@H](C)[C@H](NP(=O)(OCCOCn1cnc2c(=O)[nH]c(N)nc21)Oc1ccccc1)C(=O)OCc1ccccc1 (stereo partly drawn) | > 20 | 1.4 | 1.1 | > 100 | 1.1 | – | > 20 | – | – | – | –
C[C@H](NP(=O)(OCCOCn1cnc2c(=O)[nH]c(N)nc21)Oc1ccccc1)C(=O)OCc1ccccc1 (stereo partly drawn) | 11 | 15 | 4 | > 50 | 8 | 42 | 16 | 91 | 5.7 | > 150 | 33.8
Nc1nc2c(ncn2COCCOP(=O)(NC(Cc2ccccc2)C(=O)OCc2ccccc2)Oc2ccccc2)c(=O)[nH]1 (stereo not drawn) | 34 | – | 8 | > 50 | 17 | – | 26 | 87 | 16 | – | –
COC(=O)[C@@H](NP(=O)(OCCOCn1cnc2c(=O)[nH]c(N)nc21)Oc1cccc2ccccc12)C(C)C (stereo partly drawn) | > 100 | > 100 | > 100 | > 100 | > 100 | > 100 | > 100 | – | – | – | –
COC(=O)[C@H](C)NP(=O)(OCCOCn1cnc2c(=O)[nH]c(N)nc21)Oc1cccc2ccccc12 (stereo partly drawn) | 13 | 79 | 10 | > 50 | 16 | – | 10 | > 100 | 4.7 | > 150 | 18.7
CC(C)(NP(=O)(OCCOCn1cnc2c(=O)[nH]c(N)nc21)Oc1ccccc1)C(=O)OCc1ccccc1 (stereo not drawn) | > 100 | 5.5 | 0.8 | > 100 | 1.4 | > 100 | – | – | 7 | > 150 | > 150
C[C@H](NP(=O)(OCCOCn1cnc2c(=O)[nH]c(N)nc21)Oc1ccc(F)cc1)C(=O)OCc1ccccc1 (stereo partly drawn) | > 20 | 1.5 | 0.5 | > 100 | 0.9 | 76 | – | – | – | – | –
CC(C)(NP(=O)(OCCOCn1cnc2c(=O)[nH]c(N)nc21)Oc1cccc2ccccc12)C(=O)OCc1ccccc1 (stereo not drawn) | 79 | 3.2 | 1.6 | > 50 | 2.4 | > 100 | ≥ 100 | > 100 | – | – | –
C[C@H](NP(=O)(OCCOCn1cnc2c(=O)[nH]c(N)nc21)Oc1cccc2ccccc12)C(=O)OC(C)(C)C (stereo partly drawn) | > 100 | > 100 | 50 | > 50 | > 100 | > 100 | > 100 | > 100 | > 150 | > 150 | > 150
CN(C)/C=N/c1nc2c(ncn2COCCOP(=O)(NC(C)(C)C(=O)OCc2ccccc2)Oc2cccc3ccccc23)c(=O)[nH]1 (stereo not drawn) | > 20 | – | – | – | – | 40 | > 20 | – | 15 | 45 | 140
CN(C)/C=N/c1nc2c(ncn2COCCOP(=O)(Oc2ccccc2)N2CCC[C@H]2C(=O)OCc2ccccc2)c(=O)[nH]1 (stereo partly drawn) | > 20 | – | – | – | – | 45 | > 20 | – | 30 | 90 | > 150
CC(C)[C@H](NP(=O)(OCCOCn1cnc2c(=O)[nH]c(N)nc21)Oc1ccccc1)C(=O)OCc1ccccc1 (stereo partly drawn) | > 50 | 7.5 | 0.85 | > 100 | 2 | ≥ 100 | > 50 | – | – | – | –
COC(=O)[C@H](C)NP(=O)(OCCOCn1cnc2c(=O)[nH]c(N)nc21)Oc1ccccc1 (stereo partly drawn) | 26 | 79 | 16 | > 100 | 20 | – | 17 | – | 15 | – | –
CC(C)OC(=O)[C@H](C)NP(=O)(OCCOCn1cnc2c(=O)[nH]c(N)nc21)Oc1cccc2ccccc12 (stereo partly drawn) | 12 | ≥ 45 | 10 | > 50 | 15 | 36 | 6.2 | > 100 | 5.4 | > 150 | 72.5
CC(C)OC(=O)[C@H](C)NP(=O)(OCCOCn1cnc2c(=O)[nH]c(N)nc21)Oc1ccccc1 (stereo partly drawn) | > 100 | 27 | 8.5 | > 50 | 10 | > 100 | – | > 100 | > 150 | > 150 | > 150
Nc1nc2c(ncn2COCCOP(=O)(NCC(=O)OCc2ccccc2)Oc2ccccc2)c(=O)[nH]1 (stereo not drawn) | > 100 | 9 | 0.8 | > 100 | 3 | > 100 | > 100 | – | – | – | –
C[C@H](NP(=O)(OCCOCn1cnc2c(=O)[nH]c(N)nc21)Oc1cccc2ccccc12)C(=O)OCc1ccccc1 (stereo partly drawn) | 8.9 | 10 | 1.4 | ≥ 20 | 2 | – | 15 | 20 | 0.8 | – | > 150
COC(=O)[C@@H](NP(=O)(OCCOCn1cnc2c(=O)[nH]c(/N=C/N(C)C)nc21)Oc1cccc2ccccc12)C(C)C (stereo partly drawn) | > 100 | – | – | – | – | > 100 | > 100 | – | > 150 | > 150 | > 150
Nc1nc2c(ncn2COCCOP(=O)(Oc2ccccc2)N2CCC[C@H]2C(=O)OCc2ccccc2)c(=O)[nH]1 (stereo partly drawn) | > 20 | > 100 | > 100 | > 100 | > 100 | > 100 | > 20 | > 100 | – | – | –
CCOC(=O)[C@H](C)NP(=O)(OCCOCn1cnc2c(=O)[nH]c(N)nc21)Oc1cccc2ccccc12 (stereo partly drawn) | 42 | 32 | 9.5 | > 150 | 32 | 32 | 12 | > 100 | 1.7 | > 150 | 12
CCOC(=O)[C@@H](NP(=O)(OCCOCn1cnc2c(=O)[nH]c(N)nc21)Oc1cccc2ccccc12)C(C)C (stereo partly drawn) | > 100 | 42 | 32 | > 100 | 51 | > 100 | > 100 | – | – | – | –
CC(C)C[C@H](NP(=O)(OCCOCn1cnc2c(=O)[nH]c(N)nc21)Oc1ccccc1)C(=O)OCc1ccccc1 (stereo partly drawn) | > 20 | 1.4 | 0.7 | > 100 | 0.8 | > 20 | > 20 | – | 0.8 | 17 | > 150
CN(C)/C=N/c1nc2c(ncn2COCCOP(=O)(NC(C)(C)C(=O)OCc2ccccc2)Oc2ccccc2)c(=O)[nH]1 (stereo not drawn) | > 100 | – | – | – | – | > 100 | > 100 | – | 70 | > 150 | > 150
C[C@@H](NP(=O)(OCCOCn1cnc2c(=O)[nH]c(N)nc21)Oc1ccccc1)C(=O)OCc1ccccc1 (stereo partly drawn) | > 250 | 23 | 1.4 | > 100 | 2 | ≥ 250 | – | – | – | – | –
